LMPTP inh: blocks human LMPTP phosphatase; P24666; recombinant LMPTP-A, OMFP fluorogenic substrate, fluorescence intensity; inhibition, % at 20 µM; hit rate 0.22% among 360,000;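 active means compounds that cut the enzyme signal by at least half of the control window in the single-dose screen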;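 further: plate controls were DMSO wells with enzyme plus substrate for no effect and substrate without enzyme for full effect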
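Buffer or medium: Bis-Tris pH 6.0, DTT, detergent; Assay system: LMPTP-A enzyme; Quantity: 0.625 nM enzyme; Detection: endpoint fluorescence intensity; Times: 50 min dark incubation at room temperature; Controls: substrate-only low control, DMSO enzyme-plus-substrate high control; Doses: single 20 µM dose; Read-out: percent inhibition versus substrate-only and uninhibited controls; Reagent: 400 µM OMFP.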
F508del corr: CFTR F508del correction in bronchial cells; CFBE cells, YFP halide quenching; stimulated with forskolin plus potentiator P3; % fluorescence drop versus neutral controls; hit rate 0.36% among 350,000; activity (quench increase), % at 7.58 µM; AID 720511;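 active means mean added fluorescence quench of at least 8% versus neutral control, with both replicates also reaching 8%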;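 further: cells transiently co-express mutant CFTR-F508del with the halide-sensitive YFP; corrector assay measuring rescue of mutant channel to the surface after 24 h compound exposure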
STEP inh: inhibitors of human striatal-enriched phosphatase STEP | P54829 | recombinant STEP, OMFP fluorogenic substrate, fluorescence | inhibition, % at 20 µM | hit rate 0.25% among 360,000 | AID 588621;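 active means inhibition at 20 µM, scaled per plate between control wells, above about 37%, limit read from the data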;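 further: 0% = DMSO with enzyme and substrate and 100% = substrate only without enzyme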
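Material: STEP (striatal-enriched tyrosine phosphatase) enzyme, cell-free; Compound dosing: 20 µM single dose in 1% DMSO; Technique: fluorescence read at 480 nm ex / 540 nm em; Times: reaction 20 min, ambient temperature; Medium: 50 mM Bis-Tris pH 6.0 with 2.5 mM DTT and 0.005% Tween 20; Also added: OMFP at 25 µM.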
Scp1 inh: Scp-1 (human) phosphatase inhibition | Q9GZU7 | Recombinant Scp1, phosphopeptide, malachite green phosphate absorbance | inhibition, % at 20 µM | hit rate 0.88% among 340,000 | AID 493091;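 active means inhibition above about 50% at 20 µM, limit read from the data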;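 further: plate controls were DMSO wells with enzyme for no effect and wells lacking enzyme for full effect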
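Incubation: 45 min enzyme reaction at room temperature / System: truncated SCP-1 phosphatase (76-261aa) / Reagent: Phospho 17-mer peptide substrate / Buffer or medium: Acidic Tris acetate buffer with magnesium and detergent / Signal: absorbance at 630 nm / Doses: one concentration, 20 µM, with 1.0% DMSO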
DNMT1 block: blocks human DNA methyltransferase DNMT1 | inhibition (reported as % activation of signal), % at 10 µM | P26358 | hit rate 0.83% among 360,000 | DNMT1 molecular beacon, Hinp1I cleavage, fluorescence | AID 588458; in the data active means inhibition above about 50%
SUMO1-SIM PPI: modulators of human SUMO1-mediated protein-protein interactions. P63165. SUMO1 binding to a labelled peptide, TR-FRET, 1 h. inhibition, % at 20 µM. hit rate 0.33% among 360,000; in the data active means inhibition above about 37%
* = called active by the depositor; · = no result shown. Most compounds without a hit are left out; they make up all but 1.6% or so of the library.

SMILES	LMPTP inh	F508del corr	STEP inh	Scp1 inh	DNMT1 block	SUMO1-SIM PPI
CC(C)(C)C(=O)Nc1ccc(S(=O)(=O)NC2=NCCCCC2)cc1	-2	15*	-3	-1	0	-4
CN(C)c1ccc(/C=N/NC(=O)c2nnn(-c3nonc3N)c2COc2ccc(F)cc2)cc1	51*	-1	6	7	32	7
CO[C@H]1CN(C)C(=O)c2cc(NC(=O)C3CC3)ccc2OC[C@H](C)N(C(C)=O)C[C@@H]1C	·	2	·	·	·	·
O=C(O)C1Nc2c(C(=O)N3CCOCC3)cccc2C2C=CCC12 (stereo unspecified)	-2	·	10	51*	107*	29
CCOC(=O)C1CCN(C(=O)Nc2ccc3c(c2)nc(C)n3C)CC1	1	3	0	-1	1	0
COc1cc(/C=C2/C(=O)NN(c3ccc(F)cc3)C2=O)cc(Cl)c1O	4	1	3	-6	5	-44
O=C(O)c1cccc2c1-c1ccc(Cl)cc1C2=O	-3	-1	-2	0	0	-28
COC(=O)c1ccc2c(c1)C(C)(C)C(/C=C/c1ccccc1O)=[N+]2C	6	·	-6	99*	-17	-11
CCNC(=O)C[C@@H]1C=C[C@H](NC(=O)C2CC2)[C@H](CO)O1	·	-3	·	·	·	·
COc1ccc(NC(=O)Nc2ccc3c(c2)[C@@H]2C[C@@H](CC(=O)N(C)C)O[C@H](CO)[C@@H]2O3)cc1	·	-1	·	·	·	·
COc1ccc(NC(=O)Nc2ccc3c(c2)CC(=O)N([C@H](C)CO)C[C@@H](C)[C@@H](CN(C)C(=O)NC2CCCCC2)O3)cc1	·	1	·	·	·	·
C[C@H](CO)N1C[C@H](C)[C@H](CN(C)Cc2ccc3c(c2)OCO3)OCc2cnnn2CCCC1=O	·	2	·	·	·	·
O=C(NCCCN1CCCC1=O)C1CCN(S(=O)(=O)c2ccc(Cl)cc2)CC1	-10	-3	-2	-10	7	38*
COc1ccc(NC(=O)/C=C/c2ccco2)cn1	2	2	1	11	20	-11
C[C@H](CO)N1C[C@H](C)[C@H](CN(C)Cc2ccc3c(c2)OCO3)Oc2ccc(NC(=O)C3CC3)cc2CC1=O	·	1	·	·	·	·
O=C(O)C[C@H]1C[C@H]2c3cc(NC(=O)C4CCOCC4)ccc3O[C@H]2[C@H](CO)O1	·	4	·	·	·	·
CN(C)c1ccc(C=c2c3ccccc3n3c2cc(-c2ccc(Cl)cc2)[n+]3C)cc1	52*	1	4	7	35	-112
CCOC1=C/C(=C/c2c(N)n3nc(S(=O)(=O)CC)sc3nc2=O)C=CC1=O	0	9.9*	3	-6	5	-7
CC(C)C[C@H]1CN([C@@H](CC(C)C)CN2CCC[C@@H]2CN2C(=S)NC[C@@H]2Cc2ccc(O)cc2)C(=S)N1CCc1ccccc1	3	8.8*	3	·	-23	1
NS(=O)(=O)c1ccc(NNC(=O)c2ccc(Br)o2)c([N+](=O)[O-])c1	1	8.0*	-1	1	-2	-14
COc1cc(NC(=O)N2CCNC2=O)cc(C(=O)Nc2cccc(C(F)(F)F)c2)c1	1	8.0*	-4	-8	0	0
CC(C)[C@H](NC(=O)OCc1ccccc1)C(=O)OCC(=O)NCc1ccco1	-1	0	-1	59*	19	2
CN1CCN(C(=O)c2ccc3c(=O)n(CCc4ccccc4)c(=S)[nH]c3c2)CC1	-7	·	0	-3	1	41*
Cc1ccc(-c2ccc3c(c2)O[C@@H](CN(C)Cc2ccccn2)[C@@H](C)CN([C@@H](C)CO)S3(=O)=O)cc1	·	3	·	·	·	·
CC(C)S(=O)(=O)C1=NSC2=NC(=O)/C(=C\c3ccc(-c4ccccc4)o3)C(=N)N21	1	·	-3	1	-7	4
N#Cc1ccsc1NC(=O)CCS(=O)(=O)c1ccccc1	0	0	-1	10	1	8
CC1CCc2c(sc(NC(=O)C3c4ccccc4Oc4ccccc43)c2C(N)=O)C1 (stereo unspecified)	1	·	3	-4	-10	-2
Cc1cccc(OCC(=O)Nc2ccccc2N2CCCCC2)c1	4	·	8	-9	5	41*
CC(=O)c1ccc(Nc2cc(C)nc3c(C)cc(C)cc23)cc1	4	17*	0	39	2	-14

Compound activity (PubChem)
